From ChEMBL document CHEMBL1773034 (J Nat Prod, 2011) come the findings set out here.

Data set [1] deals with THP-1. The experiment in a line: Antiinflammatory activity against human THP1 cells assessed as inhibition of LPS-induced ZFP36 gene expression at 10 uM pretreated for 1 hr before LPS challenge measured after 2 hrs by RT-qPCR relative to control. In kind it is functional. The essentials: (§1)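 THP-1 monocytes, PMA-differentiated to macrophages, pretreated 1 h with compound in DMSO (0.1% final), then stimulated with 1 μg/mL LPS. Cells lysed in wells at 2, 4, 6 and 10 h post-LPS; TaqMan two-step RT-qPCR, ROX-normalized, ΔΔCT with unstimulated control set to 1. Means ± SE, three independent experiments.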

The test system of data set [2] is THP-1. The experiment in a line: Antiinflammatory activity against human THP1 cells of assessed as inhibition of LPS-induced TNFalpha gene expression at 10 uM pretreated for 1 hr before LPS challenge measured after 2 to 10 hrs by RT-qPCR. Type of data set: functional, cell-based. The essentials: as §1
A short description of data set [3]: Cytotoxicity against human THP1 cells after 24 hrs by erythrosin B staining. In kind it is cell-based. As to conditions: THP-1 cells, read-out: LD50. The essentials:
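THP-1 monocytes given five increasing concentrations (1-50 μM for the flavone; 1-100 μM for indomethacin) from DMSO stocks, final DMSO 0.1%, in RPMI 1640 with 10% FBS. Incubated 24 h at 37 C, 5% CO2. Cells were mixed 1:1 with 0.1% erythrosin B in PBS and counted by hemocytometer, with unstained cells taken as viable. LD50 was calculated from dose-response curves.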

For data set [4], the system named is THP-1. The experiment in a line: Antiinflammatory activity against human THP1 cells assessed as inhibition of LPS-induced NFKB p65 subunit translocation to nucleus at 10 uM pretreated for 1 hr before LPS challenge relative to control. Type of data set: functional. The essentials:
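PMA-differentiated THP-1 macrophages pretreated 1 h (0.1% DMSO vehicle), then 1 μg/mL E. coli 0111:B4 LPS; harvested 1 h after LPS by trypsinization/scraping. Cytoplasmic and nuclear fractions separated; p65 quantified in each by transcription-factor ELISA-type kit, cytoplasm/nuclear ratio calculated. Means ± SE, three independent experiments, three measurements each.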

In data set [5] the target is T1, Prostaglandin G/H synthase 1 (Ovis aries, UniProt P05979).
T1 sequence (P05979 whole entry): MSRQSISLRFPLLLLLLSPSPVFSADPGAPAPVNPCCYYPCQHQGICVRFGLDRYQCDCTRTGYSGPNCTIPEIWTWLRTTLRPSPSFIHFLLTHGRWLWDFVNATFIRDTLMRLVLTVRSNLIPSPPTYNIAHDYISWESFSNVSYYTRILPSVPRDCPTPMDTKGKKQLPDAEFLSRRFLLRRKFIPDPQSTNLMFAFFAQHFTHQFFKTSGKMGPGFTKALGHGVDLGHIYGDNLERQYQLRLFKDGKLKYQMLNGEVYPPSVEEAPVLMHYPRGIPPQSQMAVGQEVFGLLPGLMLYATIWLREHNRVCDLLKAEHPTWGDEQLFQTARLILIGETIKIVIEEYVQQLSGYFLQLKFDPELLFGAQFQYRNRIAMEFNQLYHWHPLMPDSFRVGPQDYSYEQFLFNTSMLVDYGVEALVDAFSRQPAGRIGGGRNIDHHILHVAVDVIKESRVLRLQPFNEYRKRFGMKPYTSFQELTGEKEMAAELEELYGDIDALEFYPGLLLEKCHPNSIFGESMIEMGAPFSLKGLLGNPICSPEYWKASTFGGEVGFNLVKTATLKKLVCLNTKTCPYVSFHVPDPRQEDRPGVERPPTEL
In words: Inhibition of ram seminal vesicle COX-1 assessed as PGE2 production from arachidonic acid after 20 mins enzyme immunoassay. In kind it is tissue-based.

Data set [6] has as its system THP-1. The experiment in a line: Antiinflammatory activity against human THP1 cells of assessed as inhibition of LPS-induced TNFalpha protein synthesis at 10 uM pretreated for 1 hr before LPS challenge measured after 2 to 10 hrs. In kind it is functional, cell-based.
Data set [7] has as its system RAW264.7. In words: Antiinflammatory activity against mouse RAW264.7 cells assessed as nitric oxide production. In kind it is functional, cell-based.
The target of data set [8] is T2, Prostaglandin G/H synthase 2 (Homo sapiens, UniProt P35354).
T2 sequence (P35354 whole entry): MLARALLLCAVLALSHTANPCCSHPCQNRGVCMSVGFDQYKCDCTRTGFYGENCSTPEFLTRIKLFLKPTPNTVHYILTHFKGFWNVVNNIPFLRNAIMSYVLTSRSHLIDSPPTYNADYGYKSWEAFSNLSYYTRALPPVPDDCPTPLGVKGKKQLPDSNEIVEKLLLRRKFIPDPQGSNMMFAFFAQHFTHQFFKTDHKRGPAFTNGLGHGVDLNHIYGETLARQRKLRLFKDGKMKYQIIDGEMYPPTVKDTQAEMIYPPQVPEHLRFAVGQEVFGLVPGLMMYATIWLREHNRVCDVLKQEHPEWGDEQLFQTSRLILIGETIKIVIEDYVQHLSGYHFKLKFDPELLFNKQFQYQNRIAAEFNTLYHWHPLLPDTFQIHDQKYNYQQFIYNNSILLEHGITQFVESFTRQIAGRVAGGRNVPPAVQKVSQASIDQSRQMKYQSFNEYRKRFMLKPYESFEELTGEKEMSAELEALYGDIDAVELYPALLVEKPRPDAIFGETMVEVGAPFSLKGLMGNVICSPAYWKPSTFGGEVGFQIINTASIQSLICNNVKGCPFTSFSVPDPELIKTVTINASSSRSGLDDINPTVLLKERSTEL
The experiment in a line: Inhibition of human recombinant COX-2 assessed as PGE2 production from arachidonic acid after 20 mins enzyme immunoassay.

In data set [9] the test system is THP-1. The experiment in a line: Antiinflammatory activity against human THP1 cells of assessed as inhibition of LPS-induced TNFalpha protein synthesis at 10 uM pretreated for 1 hr before LPS challenge measured after 2 to 10 hrs relative to control. In kind it is functional.
A short description of data set [10]: Selectivity ratio of IC50 for human recombinant COX2 to IC50 for ram seminal vesicle COX1. Type of data set: tissue-based. The essentials: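 Enzymes were human recombinant COX-2 (0.5 unit/reaction) and ram seminal vesicle COX-1 (1 unit/reaction), in 0.1 M Tris/HCl pH 8.0 with 5 μM hematin, 18 mM L-epinephrine, 50 μM EDTA. Compound in DMSO was preincubated 5 min at room temperature, then arachidonic acid was added for 20 min at 37 °C. PGE2 was read by competitive EIA at 405 nm. IC50 came from regression on ≥3 concentrations, with four independent experiments. Selectivity was taken as the COX-2/COX-1 IC50 ratio.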

Data set [11] concerns RAW264.7. In words: Antiinflammatory activity against mouse RAW264.7 cells assessed as iNOS gene expression. In kind it is functional, cell-based.
Data set [12] deals with THP-1. The experiment in a line: Antiinflammatory activity against human THP1 cells of assessed as inhibition of LPS-induced TNFalpha gene expression at 10 uM pretreated for 1 hr before LPS challenge measured after 2 hrs by RT-qPCR relative to control. Type of data set: functional. The essentials:
as §1

Data set [13] deals with THP-1. In words: Antiinflammatory activity against human THP1 cells of assessed as inhibition of LPS-induced COX-2 gene expression at 10 uM pretreated for 1 hr before LPS challenge measured after 4 hrs by RT-qPCR. In kind it is functional, cell-based. The essentials:
as §1

Data set [14] concerns THP-1. In words: Antiinflammatory activity against human THP1 cells assessed as increase in LPS-induced ZFP36 gene expression at 10 uM pretreated for 1 hr before LPS challenge measured after 4 hrs by RT-qPCR relative to control.

Calls of active or inactive are those of the source. The rule behind the calls is not given here.

`COc1ccc2c(c1)c(CC(=O)O)c(C)n2C(=O)c1ccc(Cl)cc1` [INDOMETHACIN]: the outcome in the data set with THP-1 [1], in the data set on THP-1 [2] and in the data set with THP-1 [4] was Active. Also, the CC50 at 24 h in [3] is over 100000 nM.

On to `CC(C)=CCc1c(-c2ccc(O)cc2O)oc2cc3c(c(O)c2c1=O)C=CC(C)(C)O3` [CUDRAFLAVONE B], for which the IC50 in [5] is 1500 nM; in data set [8], 2500 nM. The result in the data set on THP-1 [6], in the data set with THP-1 [2] and in the data set with THP-1 [13] was Active. Moreover, the Activity result with RAW264.7 [7] and in the data set with RAW264.7 [11] was “Dose-dependent effect” throughout. Besides, the figures for the Ratio with THP-1 [9], in the data set with THP-1 [12] and in the data set with THP-1 [14] were 20, 5.8 and 2, respectively. For the same compound, the Ratio IC50 in [10] was 1.7. The “fold change (FC)” value in the data set on THP-1 [1] is given as 5.8; in the data set on THP-1 [4], 3.2. For the same compound, the CC50 at 24 h in data set [3] was found to be 47600 nM.
